These results are taken from ChEMBL document CHEMBL1143654, “Enhancement of aqueous solubility and stability employing a trans acetate axis in trans planar amine platinum compounds while maintaining the biological profile” (J Med Chem, 2005).

A word on the IC50: it is the midpoint of a concentration-inhibition curve. Lower therefore signals greater potency. By pKa is commonly meant the pH at which an ionisable group is half protonated. The low end stands for a stronger acid or weaker base, the high end for a weaker acid or stronger base.

Data set [1] can be described thus: Hydrolysis rate constant of the compound. It counts as ADME.
Data set [2] relates to 41M. Briefly: Concentration required to inhibit growth of the human ovarian cancer 41M cells by 50% after 96h exposure. Format: functional, cell-based.
For data set [3], the system named is CH1. Nature of the data set: Resistance factor was determined as ratio of resistance to that of sensitivity of CH1 cells after 96h exposure to compound. Conditions: Homo sapiens. It counts as functional, cell-based.
Data set [4] concerns 41M. Nature of the data set: Resistance factor was determined as ratio of resistance to that of sensitivity of 41M cells after 96h exposure to compound. To be noted: Homo sapiens. Format: functional, cell-based.
Data set [5] can be described thus: Solubility in water by sequential addition. Format: physicochemical. The method in brief: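 Water was added to the compound in sequential portions, with 15 min agitation after each addition. Solubility was taken as the point at which the solution was no longer clear.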
The nature of data set [6]: Acid dissociation constant pKa2. Format: physicochemical. The essentials:
(§1)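 Potentiometric titration of 10^-3 M solutions of trans-[Pt(OH)₂(L)(L')], made from the corresponding dinitrato compounds, with standardized NaOH (9.5×10^-4 M); pKa values were taken from the pH titration curves.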

Data set [7] deals with CH1. Briefly: Concentration required to inhibit growth of the human ovarian cancer CH1 cells by 50% after 96h exposure. Format: functional, cell-based.
Data set [8] relates to A2780. Briefly: Concentration required to inhibit growth of the human ovarian cancer A2780 cells by 50% after 96h exposure. Format: functional, cell-based.
The nature of data set [9]: Acid dissociation constant pKa1. It counts as physicochemical. The method in brief:
as §1

The test system of data set [10] is A2780. Nature of the data set: Resistance factor was determined as ratio of resistance to that of sensitivity of A2780 cells after 96h exposure to compound. To be noted: Homo sapiens. Format: functional, cell-based.

The substance CARBOPLATIN showed a k1 in [1] of less than 1e-08 s⁻¹.
CISPLATIN [listing 1 of 2 here]: the IC50 in the data set on 41M [2] came out at 1.4 µM. In [1], this substance showed a k1 of 0.0000518 s⁻¹.
Regarding CISPLATIN [listing 2 of 2 here], the RF is 6.7 with CH1 [3] and 6.1 in the data set on 41M [4].
In data set [1], TRANSPLATIN gave a k1 of 0.00019 s⁻¹.
The same measure, in the same setting: for [PtCl(dien)] the value was 0.000065 s⁻¹.
As for trans-[Pt(OAc)2(NH3)2], the S in data set [5] is 21 mg/mL. Further, the pKa in data set [6] turned out to be 7.08.
“trans-[Pt(OAc)2(NH3)(iquin)] [listing 1 of 2 here]”: the half-maximal inhibitory concentration (IC50) in the data set on 41M [2] turned out to be 22 µM; with CH1 [7] it was 20 µM; in the data set on A2780 [8], 13 µM. This substance showed a S in data set [5] of 5.2 mg/mL. Moreover, the pKa in data set [9] is reported as 3.78; in data set [6], 6.92. In [1], the k1 was found to be 7.4e-07 s⁻¹.
In the case of “trans-[Pt(OAc)2(NH3)(iquin)] [listing 2 of 2 here]”, the RF with CH1 [3] is 0.37; in the data set on 41M [4] it was 0.26; in the data set with A2780 [10], 1.69.
On to “trans-[Pt(OAc)2(NH3)(quin)] [listing 1 of 2 here]”, for which the half-maximal inhibitory concentration (IC50) was 22 µM in the data set on 41M [2], 17 µM in the data set on CH1 [7] and 13 µM with A2780 [8]. The S in data set [5] was found to be 1.6 mg/mL. This substance also returned a k1 in data set [1] of 3.7e-07 s⁻¹.
Regarding “trans-[Pt(OAc)2(NH3)(quin)] [listing 2 of 2 here]”, the RF in the data set on CH1 [3] was 0.48; in the data set with 41M [4], 1; in the data set on A2780 [10], 1.46.
With “trans-[Pt(OAc)2(py)2] [listing 1 of 2 here]”, the IC50 is 14 µM in the data set with 41M [2], 19 µM in the data set on CH1 [7] and 12.8 µM with A2780 [8]. In data set [5], this substance registered an S of 15 mg/mL. In data set [1], the k1 is 3.2e-07 s⁻¹.
For “trans-[Pt(OAc)2(py)2] [listing 2 of 2 here]”, the RF is 0.22 in the data set on CH1 [3], 0.32 with 41M [4] and 0.9 in the data set on A2780 [10].
